In brackets after ≈: the same amount, converted by molar mass.
Experiments:
Format in all cases: functional
Erythrocyte = experiment: Anti-inflammatory activity in human RBC membranes assessed as inhibition of heat-induced hemolysis at 100 ug/mL incubated for 20 mins at 54 degC by UV-VIS spectrometer analysis relative to control
Method in brief: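 Washed human RBCs as 40% (v/v) stock in isotonic 10 mM sodium phosphate buffer pH 7.4 with 0.9% NaCl. Compound 0.1 mg/mL in isotonic buffer with 30 µL erythrocyte suspension, duplicate sets. One pair heated at 54 °C for 20 min, other held at 0-5 °C. Spun 3 min at 1300 rpm, supernatant absorbance at 540 nm. % inhibition = 100 × [1 − (OD2−OD1)/(OD3−OD1)]; vehicle control.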

Bacillus cereus = experiment: Antibacterial activity against Bacillus cereus after 24 hrs by broth microdilution method
Staphylococcus aureus = experiment: Antibacterial activity against Staphylococcus aureus MTCC 12598 after 24 hrs by broth microdilution method; conditions: MTCC 12598, 24 h
Method in brief: (§1)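 Broth tube dilution in BHI broth, run in triplicate. Strains sub-cultured at 35 °C for 48 h. Inoculum grown in BHI at 35 °C for 2–6 h and adjusted to 0.5 McFarland. Ten-tube serial dilution of compound, 200 µL diluted culture added to each tube. Media plus culture tube as control. Incubated 24 h at 37 °C; MIC read by turbidity.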

Pseudomonas aeruginosa = experiment: Antibacterial activity against Pseudomonas aeruginosa MTCC 25668 after 24 hrs by broth microdilution method; conditions: MTCC 25668, 24 h; method in brief: as §1
Escherichia coli = experiment: Antibacterial activity against Escherichia coli MTCC 443 after 24 hrs by broth microdilution method; conditions: MTCC 443, 24 h; method in brief: as §1
Prevotella intermedia = experiment: Antibacterial activity against Prevotella intermedia after 24 hrs by broth microdilution method
Enterococcus faecalis = experiment: Antibacterial activity against Enterococcus faecalis MTCC 35550 after 24 hrs by broth microdilution method; conditions: MTCC 35550, 24 h; method in brief: as §1

SMILES | inhibition at 100 µg/mL (Erythrocyte) [%] | MIC (Bacillus cereus) [mg/L] | MIC (Staphylococcus aureus) [mg/L] | MIC (Pseudomonas aeruginosa) [mg/L] | MIC (Escherichia coli) [mg/L] | MIC (Prevotella intermedia) [mg/L] | MIC (Enterococcus faecalis) [mg/L]
Cc1ccc2oc(=O)cc(C(CC(=O)O)c3c(O)c4ccccc4oc3=O)c2c1 (centres undefined) | 14.1 | 25 (≈ 63.7 µM) | 1.56 (≈ 3.98 µM) | 25 (≈ 63.7 µM) | 3.25 (≈ 8.28 µM) | 6.25 (≈ 15.9 µM) | 1.56 (≈ 3.98 µM)
Cc1ccc2c(C3CC(=O)Oc4c3c(=O)oc3ccccc43)cc(=O)oc2c1 (centres undefined) | 36.8 | 6.25 (≈ 16.7 µM) | 6.25 (≈ 16.7 µM) | 25 (≈ 66.8 µM) | 1.56 (≈ 4.17 µM) | 3.25 (≈ 8.68 µM) | 3.25 (≈ 8.68 µM)
CCOC(=O)C1=C(N)Oc2c(c(=O)oc3ccccc23)C1c1cc(=O)oc2ccc(OC)cc12 (centres undefined) | 52.1 | 6.25 (≈ 13.5 µM) | 6.25 (≈ 13.5 µM) | 25 (≈ 54.2 µM) | 6.25 (≈ 13.5 µM) | 1.56 (≈ 3.38 µM) | 6.25 (≈ 13.5 µM)
Cc1ccc2oc(=O)cc(C3CC(=O)Oc4c3c(=O)oc3ccccc43)c2c1 (centres undefined) | 31.4 | 50 (≈ 134 µM) | 12.5 (≈ 33.4 µM) | 25 (≈ 66.8 µM) | 1.56 (≈ 4.17 µM) | 3.25 (≈ 8.68 µM) | 6.25 (≈ 16.7 µM)
O=C(O)CC(c1c(O)c2ccccc2oc1=O)c1cc(=O)oc2ccc(Cl)cc12 (centres undefined) | 61.2 | 25 (≈ 60.6 µM) | 3.25 (≈ 7.87 µM) | 25 (≈ 60.6 µM) | 1.56 (≈ 3.78 µM) | 3.25 (≈ 7.87 µM) | 1.56 (≈ 3.78 µM)
N#CC1=C(N)Oc2c(c(=O)oc3ccccc23)C1c1cc(=O)oc2c1ccc1ccccc12 (centres undefined) | 54.4 | 1.56 (≈ 3.59 µM) | 3.25 (≈ 7.48 µM) | 25 (≈ 57.5 µM) | 6.25 (≈ 14.4 µM) | 1.56 (≈ 3.59 µM) | 1.56 (≈ 3.59 µM)
O=C(O)CC(c1c(O)c2ccccc2oc1=O)c1cc(=O)oc2c1ccc1ccccc12 (centres undefined) | 59.1 | 6.25 (≈ 14.6 µM) | 6.25 (≈ 14.6 µM) | 6.25 (≈ 14.6 µM) | 3.25 (≈ 7.59 µM) | 25 (≈ 58.4 µM) | 1.56 (≈ 3.64 µM)
CCOC(=O)C1=C(N)Oc2c(c(=O)oc3ccccc23)C1c1cc(=O)oc2ccc(Cl)cc12 (centres undefined) | 62.2 | 25 (≈ 53.7 µM) | 12.5 (≈ 26.8 µM) | 1.56 (≈ 3.35 µM) | 6.25 (≈ 13.4 µM) | 1.56 (≈ 3.35 µM) | 1.56 (≈ 3.35 µM)
N#CC1=C(N)Oc2c(c(=O)oc3ccccc23)C1c1cc(=O)oc2ccc(Cl)cc12 (centres undefined) | 43.3 | 25 (≈ 59.7 µM) | 25 (≈ 59.7 µM) | 6.25 (≈ 14.9 µM) | 6.25 (≈ 14.9 µM) | 6.25 (≈ 14.9 µM) | 3.25 (≈ 7.76 µM)
CCOC(=O)C1=C(N)Oc2c(c(=O)oc3ccccc23)C1c1cc(=O)oc2ccc(C)cc12 (centres undefined) | 42.3 | 6.25 (≈ 14 µM) | 3.25 (≈ 7.3 µM) | 6.25 (≈ 14 µM) | 1.56 (≈ 3.5 µM) | 6.25 (≈ 14 µM) | 6.25 (≈ 14 µM)
COc1ccc2oc(=O)cc(C3CC(=O)Oc4c3c(=O)oc3ccccc43)c2c1 (centres undefined) | 50.5 | 6.25 (≈ 16 µM) | 6.25 (≈ 16 µM) | 6.25 (≈ 16 µM) | 3.25 (≈ 8.33 µM) | 25 (≈ 64 µM) | 6.25 (≈ 16 µM)
CCOC(=O)C1=C(N)Oc2c(c(=O)oc3ccccc23)C1c1cc(=O)oc2c1ccc1ccccc12 (centres undefined) | 61.2 | 6.25 (≈ 13 µM) | 6.25 (≈ 13 µM) | 1.56 (≈ 3.24 µM) | 1.56 (≈ 3.24 µM) | 6.25 (≈ 13 µM) | 6.25 (≈ 13 µM)
O=C1CC(c2cc(=O)oc3ccc(Cl)cc23)c2c(c3ccccc3oc2=O)O1 (centres undefined) | 70.7 | 25 (≈ 63.3 µM) | 6.25 (≈ 15.8 µM) | 25 (≈ 63.3 µM) | 6.25 (≈ 15.8 µM) | 6.25 (≈ 15.8 µM) | 3.25 (≈ 8.23 µM)
Cc1ccc2oc(=O)cc(C3C(C#N)=C(N)Oc4c3c(=O)oc3ccccc43)c2c1 (centres undefined) | 11.2 | 6.25 (≈ 15.7 µM) | 6.25 (≈ 15.7 µM) | 25 (≈ 62.8 µM) | 6.25 (≈ 15.7 µM) | 6.25 (≈ 15.7 µM) | 1.56 (≈ 3.92 µM)
Cc1ccc2c(C3C(C#N)=C(N)Oc4c3c(=O)oc3ccccc43)cc(=O)oc2c1 (centres undefined) | 69.1 | 1.56 (≈ 3.92 µM) | 1.56 (≈ 3.92 µM) | 1.56 (≈ 3.92 µM) | 1.56 (≈ 3.92 µM) | 6.25 (≈ 15.7 µM) | 6.25 (≈ 15.7 µM)
COc1ccc2oc(=O)cc(C(CC(=O)O)c3c(O)c4ccccc4oc3=O)c2c1 (centres undefined) | 23.3 | 6.25 (≈ 15.3 µM) | 3.25 (≈ 7.96 µM) | 1.56 (≈ 3.82 µM) | 1.56 (≈ 3.82 µM) | 6.25 (≈ 15.3 µM) | 1.56 (≈ 3.82 µM)
O=C1CC(c2cc(=O)oc3c2ccc2ccccc23)c2c(c3ccccc3oc2=O)O1 (centres undefined) | 37.6 | 25 (≈ 60.9 µM) | 25 (≈ 60.9 µM) | 1.56 (≈ 3.8 µM) | 6.25 (≈ 15.2 µM) | 25 (≈ 60.9 µM) | 6.25 (≈ 15.2 µM)
CCOC(=O)C1=C(N)Oc2c(c(=O)oc3ccccc23)C1c1cc(=O)oc2cc(C)ccc12 (centres undefined) | 69.4 | 25 (≈ 56.1 µM) | 12.5 (≈ 28.1 µM) | 6.25 (≈ 14 µM) | 6.25 (≈ 14 µM) | 6.25 (≈ 14 µM) | 6.25 (≈ 14 µM)
COc1ccc2oc(=O)cc(C3C(C#N)=C(N)Oc4c3c(=O)oc3ccccc43)c2c1 (centres undefined) | 15.3 | 6.25 (≈ 15.1 µM) | 12.5 (≈ 30.2 µM) | 1.56 (≈ 3.76 µM) | 1.56 (≈ 3.76 µM) | 6.25 (≈ 15.1 µM) | 3.25 (≈ 7.84 µM)
Cc1ccc2c(C(CC(=O)O)c3c(O)c4ccccc4oc3=O)cc(=O)oc2c1 (centres undefined) | 76.4 | 6.25 (≈ 15.9 µM) | 3.25 (≈ 8.28 µM) | 6.25 (≈ 15.9 µM) | 3.25 (≈ 8.28 µM) | 25 (≈ 63.7 µM) | 3.25 (≈ 8.28 µM)
CC(=O)Oc1ccccc1C(=O)O [ASPIRIN] | 36.2 | – | – | – | – | – | –
O=C(O)c1cn(C2CC2)c2cc(N3CCNCC3)c(F)cc2c1=O [CIPROFLOXACIN] | – | 6.25 (≈ 18.9 µM) | – | – | – | 6.25 (≈ 18.9 µM) | 6.25 (≈ 18.9 µM)

From ChEMBL document CHEMBL4138178, “Green, unexpected synthesis of bis-coumarin derivatives as potent anti-bacterial and anti-inflammatory agents” (2018)
